Source: ChEMBL document CHEMBL1909630, “Azaxanthene based selective glucocorticoid receptor modulators: design, synthesis, and pharmacological evaluation of (S)-4-(5-(1-((1,3,4-thiadiazol-2-yl)amino)-2-methyl-1-oxopropan-2-yl)-5H-chromeno[2,3-b]pyridin-2-yl)-2-fluoro-N,N-dimethylbenzamide (BMS-776532) and its methylene homologue …” (J Med Chem, 2011)
Calls of active or inactive are those of the source. The rule behind the calls is not given here.

Legend:
Blood [1] = test: Antiinflammatory activity in human whole blood assessed as inhibition of TNF-alpha-induced IL-8 production after overnight incubation by ELISA relative to dexamethasone; assay type: functional
MG-63 [2] = test: Induction of glutamine synthase expression in human MG63 cells after overnight incubation by spectrophotometry; assay type: cell-based
Blood [3] = test: Antiinflammatory activity in human whole blood assessed as inhibition of LPS-induced TNFalpha production after overnight incubation by ELISA; assay type: functional, tissue-based
Method in brief: (§1)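 Whole blood from two donors per experiment was collected into ACD-A. Compounds were added and the blood was incubated about 20 h at 37 °C under 5% CO2. Blood was then stimulated for 5 h with LPS (final 100 ng/mL, for TNFα) or IL-1β (final 10 ng/mL, for IL-8). Plasma TNFα or IL-8 was measured by ELISA. Efficacy was expressed as % of dexamethasone, and values are means of at least two experiments.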

[4] = target: T1, Mineralocorticoid receptor (Homo sapiens, UniProt P08235); test: Agonist activity at human mineralocorticoid receptor expressed in human A549 cells by fluorescence polarization assay; assay type: functional, cell-based
T1 sequence (P08235 whole entry): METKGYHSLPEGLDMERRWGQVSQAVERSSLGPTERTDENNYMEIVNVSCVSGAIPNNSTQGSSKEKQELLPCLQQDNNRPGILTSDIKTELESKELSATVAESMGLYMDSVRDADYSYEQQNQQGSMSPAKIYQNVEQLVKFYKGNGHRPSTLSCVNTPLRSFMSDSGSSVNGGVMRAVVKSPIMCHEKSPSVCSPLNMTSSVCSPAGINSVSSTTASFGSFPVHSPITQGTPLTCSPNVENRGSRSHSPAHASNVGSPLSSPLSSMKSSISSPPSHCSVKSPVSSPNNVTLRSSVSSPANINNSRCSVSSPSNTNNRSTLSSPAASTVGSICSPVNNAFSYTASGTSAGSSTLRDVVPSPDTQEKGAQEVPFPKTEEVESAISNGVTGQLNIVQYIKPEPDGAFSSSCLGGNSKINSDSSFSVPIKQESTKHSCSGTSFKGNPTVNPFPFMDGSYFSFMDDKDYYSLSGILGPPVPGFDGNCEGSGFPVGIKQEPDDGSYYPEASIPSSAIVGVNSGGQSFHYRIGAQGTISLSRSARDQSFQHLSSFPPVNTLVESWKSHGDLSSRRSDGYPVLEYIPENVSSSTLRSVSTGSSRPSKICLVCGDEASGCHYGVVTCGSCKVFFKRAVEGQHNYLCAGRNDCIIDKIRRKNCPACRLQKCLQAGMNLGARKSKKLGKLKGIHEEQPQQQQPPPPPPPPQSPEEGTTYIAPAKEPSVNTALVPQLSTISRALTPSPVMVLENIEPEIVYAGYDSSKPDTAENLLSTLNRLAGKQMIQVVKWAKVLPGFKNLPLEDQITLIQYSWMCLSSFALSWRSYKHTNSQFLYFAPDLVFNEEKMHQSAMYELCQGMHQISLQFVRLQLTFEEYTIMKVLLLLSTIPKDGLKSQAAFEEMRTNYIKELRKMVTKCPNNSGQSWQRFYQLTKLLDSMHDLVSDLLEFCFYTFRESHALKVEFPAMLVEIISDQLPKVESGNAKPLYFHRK

Blood [5] = test: Antiinflammatory activity in human whole blood assessed as inhibition of LPS-induced TNFalpha production after overnight incubation by ELISA relative to Dexamethasone; assay type: functional; method in brief: as §1
Rattus norvegicus [6] = test: Antiinflammatory activity in Freund's complete adjuvant-induced Lewis rat arthritis model assessed as reduction in paw swelling at 5 mg/kg/day, po qd for 21 days; assay type: functional, organism-based
Method in brief: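 Male Lewis rats were inoculated with Mycobacterium butyricum in incomplete Freund's adjuvant. Oral dosing was daily and preventative, running from day 0 to day 21. Onset and progression of arthritis were followed, and ED50 was estimated from the dose response.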

Blood [7] = test: Antiinflammatory activity in human whole blood assessed as inhibition of TNF-alpha-induced IL-8 production after overnight incubation by ELISA; assay type: functional, tissue-based
SAOS-2 = test: Induction of alkaline phosphatase expression in human Saos2 cells after 3 days by spectrophotometry; assay type: cell-based; settings: SAOS-2, 72 h
MG-63 [8] = test: Induction of glutamine synthase expression in human MG63 cells after overnight incubation by spectrophotometry relative to prednisolone; assay type: cell-based
Blood [9] = test: Antiinflammatory activity in human whole blood assessed as inhibition of IL-1beta-induced IL-8 production after overnight incubation by ELISA; assay type: functional, tissue-based; method in brief: as §1
Blood [10] = test: Antiinflammatory activity in human whole blood assessed as inhibition of IL-1beta-induced IL-8 production after overnight incubation by ELISA relative to Dexamethasone; assay type: functional; method in brief: as §1
Rattus norvegicus [11] = test: Antiinflammatory activity in Sprague-Dawley rat assessed as carrageenan-induced paw edema at 30 mg/kg, po administered as a single dose 2 hrs before carrageenan challenge measured 4 hrs post carrageenan challenge by plethysmometry relative to control

EC50 (MG-63 [2]): 19 nM | EC50 (Blood [3]): 89 nM | EC50 [4]: 2 nM | EC50 (Blood [7]): 124 nM | EC50 (Blood [9]): 104 nM
SMILES: C[C@]12C=CC(=O)C=C1CC[C@@H]1[C@@H]2[C@@H](O)C[C@@]2(C)[C@H]1CC[C@]2(O)C(=O)CO [PREDNISOLONE]
Imax (Blood [1]): 94% | Imax (Blood [5]): 94% | Activity (Rattus norvegicus [6]): Active | Emax (SAOS-2): 68% | Emax (MG-63 [8]): 100% | Imax (Blood [10]): 94% | level, % of control at 30 mg/kg (Rattus norvegicus [11]): 49%
